Compound activity from PubChem BioAssay.
This excerpt belongs to a sample that is enriched for hits.
CHOP UPR activ: activators of apoptotic arm of unfolded protein response (CHOP); CHO-CHOP luciferase reporter, UPR activation, luminescence; percent of tunicamycin response over DMSO baseline; activation, % at 10 µM; hit rate 0.34% among 330,000;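 active = at 10 µM dose, activation of 40% or more, normalized to positive control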;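 note: 100% = tunicamycin at 10 µg/mL and 0% = DMSO alone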
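Assay system: CHO-CHOP cells, stable luciferase reporter of PERK-eIF2a-CHOP signalling / Buffer or medium: F12 plus 10% serum / Compound dosing: one dose, 10 µM in 0.5% DMSO / Times: 6 h compound treatment, 37 °C / Technique: luciferase luminescence / Read-out: % reporter activation, DMSO baseline versus tunicamycin full activation / Benchmarks: tunicamycin and DMSO controls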
XBP1 UPR activ: activators of adaptive arm of unfolded protein response (XBP1); CHO-XBP1 luciferase reporter, IRE1-XBP1 UPR activation, luminescence; percent of tunicamycin response, DMSO as zero; activation, % at 20 µM; hit rate 0.33% among 330,000;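 active = versus positive control, 20 µM dose yields 30% or more activation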;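 note: 100% = tunicamycin at 10 µg/mL and 0% = DMSO only wells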
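Material: CHO cell line with stable XBP1 luciferase reporter; schedule: 16-18 h cell attachment at 37 °C, then 6 h compound exposure; signal: glow luminescence from Steady-Glo reagent; medium: serum-containing F12 medium, 10% FBS; benchmarks: tunicamycin 10 µg/mL and vehicle-only wells; read-out: percent activation relative to tunicamycin reference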
CHOP inhibitor: CHOP inhibition in unfolded protein response | CHO-K1 CHOP-promoter luciferase, tunicamycin-induced, 15-18 h | inhibition, % at 10 µM | hit rate 3.8% among 220,000;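 active = compounds that reduced the stress-induced luciferase reporter signal by more than about 70% of percent inhibition, limit read from the data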;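 note: 0% = tunicamycin plus vehicle and 100% = wells without tunicamycin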
Jurkat NFkB inh: inhibitors of the PMA/ionomycin-induced NF-kB reporter in Jurkat cells; PMA/ionomycin-induced NF-kB luciferase reporter, luminescence; inhibition, % at 4 µM; hit rate 0.53% among 330,000; AID 435003; in the data active = inhibition above about 50%
697 NFkB inh: inhibitors of the PMA/ionomycin-induced NF-kB reporter in 697 B cells | 697 B-cell NF-kB luciferase reporter, 16 h | inhibition, % at 4 µM | hit rate 0.33% among 330,000; in the data active = inhibition above about 35%
Jurkat NFkB conf: lowers PMA/ionomycin-induced NF-kB signal in Jurkat cells; shares compounds with Jurkat NFkB inh; Jurkat NF-kB luciferase, 16 h; inhibition, % at 4 µM; hit rate 27% among 2,700; AID 435020;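 active = inhibition reaching about 45% at 4 µM in either replicate, limit read from the data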;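 note: plate controls were PMA/ionomycin stimulated DMSO wells for no effect and unstimulated DMSO wells for full effect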
* hit, by the source's call; nt = not tested or not shown.

SMILES	CHOP UPR activ	XBP1 UPR activ	CHOP inhibitor	Jurkat NFkB inh	697 NFkB inh	Jurkat NFkB conf
CC(=O)Nc1ccc(S(=O)(=O)N2c3ccccc3C(C)=CC2(C)C)cc1	0	12	1	62*	-25	53*
CCOc1ccc(OCC)c(S(=O)(=O)n2cnc(C)c2)c1	0	0	nt	-11	-9	nt
O=C(c1ccc2ncsc2c1)N1CCN(c2cccc(C(F)(F)F)c2)CC1	1	0	nt	55*	-176	2
CCCC(=O)OC1CCS(=O)(=O)c2sccc21 (configuration not stated)	-1	0	-13	6	8	nt
Nc1nonc1-c1nc2ccccc2n1Cc1ccc(Cl)cc1	0	4	6	-1	7	nt
Cc1ccccc1NS(=O)(=O)c1ccc(N2CCCC2=O)cc1	-3	7	nt	54*	-83	48
Cn1nc(C(=O)OCC(=O)c2ccc(Cl)cc2)c2ccccc2c1=O	0	-2	nt	3	-15	nt
O=C(Nc1nnc(-c2ccccc2Cl)s1)C1CCN(S(=O)(=O)c2ccc(Cl)cc2)CC1	0	-1	7	-5	1	nt
O=C(COC(=O)CCC(=O)c1ccc(F)cc1)Nc1ccc2[nH]c(=O)[nH]c2c1	-2	-3	nt	-8	-7	nt
O=C(Nc1ccc(S(=O)(=O)Nc2ccccc2)cc1)c1ccc(CN2CCOCC2)cc1	0	-3	0	64*	14	65*
O=C(/C=C/c1ccccc1)c1c[nH]c2ccccc12	3	1	16	-192	-239	-69
O=C(Nc1nc2c(s1)CCCC2)c1cc(-c2ccncc2)nc2ccccc12	8	2	63	-11	-25	nt
C/C(=N\NC(=O)c1c([N+](=O)[O-])c(C)nn1C)c1ccc(NC(=O)C2CCCC2)cc1	-1	10	nt	53*	9	50*
COc1cc(/C=N/NC(=O)Cn2nc([N+](=O)[O-])cc2C)cc(Br)c1OCc1ccccc1	0	14	36	4	1	nt
Cc1cc(C)cc(C(=O)NCC(=O)OC(C)C(=O)N(C)c2ccccc2)c1 (configuration not stated)	0	-2	33	1	-4	nt
COc1ccccc1NC(=O)c1ccc(-c2ccc(Br)cc2)o1	2	4	56	57*	-45	10
CC(=O)C1=C(C)NC(=O)CC1c1ccccc1Cl (configuration not stated)	-2	-2	1	2	10	nt
Cn1nc([N+](=O)[O-])nc1Sc1nnc(-c2ccccc2)o1	5	14	-145	74*	-165	70*
O=c1[nH]c(/C=C2\C=Nc3ccccc32)c(O)n1Cc1ccccc1F	-2	0	56	84*	-18	10
CCOC(=O)c1sc(=NC(=O)c2ccc(Cl)s2)n(C)c1C	2	1	5	-206	-153	-83
O=S(=O)(Nc1cccc(-c2ccc3nncn3n2)c1)c1cccc(F)c1	-1	-1	nt	1	9	nt
CC(C)CCNC(=O)C1CCC(=O)N1CCc1ccccc1 (configuration not stated)	-1	-2	nt	1	10	nt
COc1cccc(N2CCN(c3ncnc4c3cnn4-c3ccc(C)cc3C)CC2)c1	-7	-9	98*	87*	22	70*
CC1(C)CC(=O)c2c(O)cc(OCC(=O)Nc3ccc(S(N)(=O)=O)cc3)cc2O1	0	-1	nt	5	8	nt
CCC1CCCCN1CCCNC(=O)C1CCN(Cc2nc(-c3ccc(Cl)cc3)oc2C)CC1 (configuration not stated)	1	-4	nt	56*	7	-5
SMILES	CHOP UPR activ	XBP1 UPR activ	CHOP inhibitor	Jurkat NFkB inh	697 NFkB inh	Jurkat NFkB conf
CC(C)C(NC(=O)CSCc1ccc([N+](=O)[O-])cc1)C(C)C	-1	-5	9	6	5	nt
COc1ccc(C2=NS(=O)(=O)N(C)C(C(=O)NCc3ccccn3)=C2)cc1OC	-3	-1	nt	2	4	nt
NC(=O)CC[C@H](NC(=O)c1ccc(Cl)cc1)C(=O)NNC(=O)COc1cccc(Br)c1	1	0	nt	-6	18	nt
CCN(CC(=O)NCc1ccc(F)cc1)C(=O)/C=C/c1ccc(OC)c(S(=O)(=O)NC(C)C)c1	-1	4	nt	51*	6	46
COCCCNC(=O)C(=O)Nc1ccc2c(c1)N(S(=O)(=O)c1cccs1)CCC2	2	9	nt	62*	-3	57*
Oc1ccccc1-c1cc(-c2ccccc2)n[nH]1	4	2	nt	-181	-200	-81
CN(C)c1ccc(/C=N/NC(=O)C2COc3ccccc3O2)o1 (configuration not stated)	-1	4	-5	-5	10	nt
O=C(Nc1ccc(S(=O)(=O)N2CCCCC2)cc1)c1ccc(CN2CCc3ccccc3C2)cc1	3	0	80*	80*	10	78*
C=CCNc1ncnc2c1cnn2-c1ccc(OC)cc1	3	-1	-41	-154	-130	-80
CCc1cc2c(=O)nc3n(c2s1)Cc1ccccc1/C3=C(/O)c1cccc([N+](=O)[O-])c1	3	2	20	69*	-108	51*
CCOC(=O)c1sc(NC(=O)c2ccc(Br)o2)cc1C	2	2	49	-177	-105	-98
COc1cc2c(cc1OC)C(C)N(C(=O)c1cc(C)on1)CC2 (configuration not stated)	0	5	nt	64*	21	51*
CC(C)CC(=O)Nc1nnc(CSCc2ccc(F)cc2)s1	-1	1	3	7	-2	nt
O=C(Nc1ccc(-c2nc3cccnc3s2)cc1)c1cccnc1Cl	3	-2	52	-166	-237	-96
O=C(Nc1ccc(Cl)cc1Cl)c1cc2ccccc2o1	5	-1	nt	-154	-221	-123
CC(C)c1ccc(/C=N/Nc2cc(N3CCOCC3)nc(N3CCOCC3)n2)cc1	0	2	24	-17	-46	nt
Nc1ncn(C2O[C@H](CO)[C@@H](O)[C@H]2O)c(=O)n1 (some centres not stated)	24	-2	nt	82*	-145	90*
Cc1oc(-c2ccc(Cl)cc2)nc1CS(=O)CC(=O)NCCCN1CCN(Cc2ccccc2)CC1 (configuration not stated)	5	2	nt	65*	-9	41
CCOC(=O)c1c(C)[nH]c(C(=O)Nc2ccc(C)c(Cl)c2)c1C	8	2	-51	-165	-166	-82
O=C(CCCC(=O)c1ccc(O)cc1)c1ccc(O)cc1	2	3	nt	-163	-223	-91
O=C(NC1CCCCC1)c1c2c(nc3ccccc13)CCC2	-1	-6	-2	4	8	nt
CC(=O)Nc1ccc(S(=O)(=O)N2c3ccccc3NC(=O)CC2C)c(Cl)c1 (configuration not stated)	1	3	-3	0	12	nt
O=C(NCc1ccc2c(c1)OCO2)c1cc([N+](=O)[O-])ccc1N1CCCCC1	3	0	-26	65*	-54	30
O=C(/C=C\c1ccco1)Nc1cc([N+](=O)[O-])ccc1F	3	24	-56	68*	-31	17
